ADAM10 inh: ADAM10 inhibition, QFRET primary screen; O14672; recombinant ADAM10, EDANS/DABCYL FRET peptide cleavage, 3 h; inhibition, % at 7 µM; hit rate 0.62% among 370,000; AID 720582;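 active = inhibition above a per-campaign cutoff equal to the mean of compounds falling between control-based bounds plus 3 SD, cut at about 20% in these data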;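 note: 0% = DMSO wells while the 100% control is not disclosed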
ADAM17 inh: inhibitors of human ADAM17; P78536; recombinant ADAM17, EDANS/DABCYL FRET peptide cleavage; inhibition, % at 6.95 µM; hit rate 0.83% among 370,000; AID 720648;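 active = inhibition above the mean of compounds lying between control limits plus 3 SD, set per campaign, cut at about 8.5% in these data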;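 note: 0% = DMSO-only wells as the low control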
Target sequence (P78536 215-824 limits assumed): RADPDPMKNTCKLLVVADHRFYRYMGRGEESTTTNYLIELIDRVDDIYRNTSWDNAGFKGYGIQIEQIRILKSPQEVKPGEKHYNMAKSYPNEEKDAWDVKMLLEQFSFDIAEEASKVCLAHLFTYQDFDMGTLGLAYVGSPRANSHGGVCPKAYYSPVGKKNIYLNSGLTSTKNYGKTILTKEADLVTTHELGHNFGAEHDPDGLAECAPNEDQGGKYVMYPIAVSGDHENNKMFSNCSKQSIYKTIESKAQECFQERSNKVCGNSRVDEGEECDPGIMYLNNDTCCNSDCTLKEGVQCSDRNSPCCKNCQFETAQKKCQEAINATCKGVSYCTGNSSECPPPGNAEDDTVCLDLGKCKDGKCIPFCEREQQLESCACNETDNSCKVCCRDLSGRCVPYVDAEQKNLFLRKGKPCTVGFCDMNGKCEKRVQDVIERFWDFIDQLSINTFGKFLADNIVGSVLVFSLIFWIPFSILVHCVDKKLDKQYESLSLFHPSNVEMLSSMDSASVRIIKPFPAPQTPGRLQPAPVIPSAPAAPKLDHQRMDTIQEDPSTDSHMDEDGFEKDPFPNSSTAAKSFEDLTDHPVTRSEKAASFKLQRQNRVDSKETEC
SKN-1 block: inhibitors of C. elegans SKN-1; inhibition, % at 21.8 µM; hit rate 0.49% among 360,000; AID 624304; C. elegans VP596 Pgst-4::GFP/RFP ratio, acrylamide-induced, 24 h;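 active = interference check ratio from 0.5 to 1.5 plus GFP to RFP signal ratio inhibition reaching or exceeding a fixed threshold, cut at about 30% in these data, passing the limit was not always enough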
MPTP inh: blocks calcium-induced mitochondrial swelling; isolated mouse mitochondria, Ca2+ swelling absorbance, 30 min; inhibition, % at 10 µM; hit rate 1.4% among 360,000;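 active = inhibition of 50% or more, scaled per plate between neutral and stimulator controls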;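 note: 0% = DMSO wells given calcium and 100% = 1 mM EGTA wells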
NR3A LBD binder: modulates the human NR3A ligand-binding domain | NR3A LBD differential scanning fluorimetry, Tm shift; 0% = protein alone, 100% = glycine-bound protein | Tm shift relative to glycine control, % at 25 µM | hit rate 2.5% among 340,000 | AID 1259313;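 active = melting temperature shift of at least 10% of the positive control shift, at one fixed dose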
MT1-MMP act inh: inhibitors of human MT1-MMP activation; GFP/RFP ratio change, % at 20 µM; AID 651647; hit rate 0.061% among 360,000; P50281; HT1080 RFP-PRO-GFP cells, GFP/RFP ratio fluorescence, overnight; percent of plate control window, DMSO zero;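 active = GFP/RFP ratio change of at least 30% with cell ATP level not reduced by more than half and red fluorescence within 50% of control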
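system = RFP-PRO-GFP reporter HT1080 cells | dosing = 20 µM single dose, 1% DMSO | timing = overnight cell settling, then overnight compound exposure, 37 °C, 5% CO2 | read-out basis = GFP/RFP fluorescence ratio | controls = DMSO and RFP-L50D-GFP cell wells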
* hit, by the source's call; i = inactive; · = not tested or not shown. A selection: hits, their analogues and other compounds. The true share with any hit is near 4.7%.

SMILES	ADAM10 inh	ADAM17 inh	SKN-1 block	MPTP inh	NR3A LBD binder	MT1-MMP act inh
Cc1c(NC(=O)Nc2ccc(C(C)C)cc2)c(=O)n(-c2ccccc2)n1C	-4	-3	14	2	1	1
C=CCN1C(=O)/C(=C/c2ccc(O)c(OC)c2)S/C1=N/c1nccs1	22*	8	26	-9	2	-97
CCOC(=O)N1CCc2c(sc(NC(=O)C3COc4ccccc4O3)c2C(N)=O)C1 (centres undefined)	-11	-2	5	0	-3	0
O=C(Nc1ccccc1)Nc1cccc(-c2cn3cccnc3n2)c1	-52	-21	-5	-1	13*	9
C/C(=N\OCC(=O)Nc1ccccc1C(C)(C)C)c1ccc2c(c1)OCCO2	9	3	-2	0	-1	0
Fc1ccc(-c2cc(C(F)(F)C(F)F)[nH]n2)cc1	9	4	-4	11	10*	-5
COc1ccc(C2=NC(C(F)(F)F)(C(F)(F)F)c3c(n(C)c(=O)n(C)c3=O)N2)cc1	-12	-9	-5	1	1	-4
COC(=O)[C@@]12C[C@@H](CC(=O)NCc3cccc4ccccc34)C(=O)N(CCc3ccc(OC)c(OC)c3)C1=CCC(C)(C)C2	11	4	-7	0	·	-1
Oc1ccc(/C=N/NC(=S)NCC2CCCO2)cc1 (centres undefined)	0	-3	-8	19	2	1
CN(c1ccccc1)c1nc(N)c([N+](=O)[O-])c(Nc2ccccc2F)n1	-6	2	-2	2	0	-1
C=C(C)COc1ccc(-c2nc(N)ncc2-c2ccc(Br)cc2)c(O)c1	6	2	7	2	12*	5
Nc1cc(=O)[nH]c(SCc2ccc(Cl)cc2)n1	-10	1	2	1	-4	4
O=C(Nc1ccc(NC(=O)c2ccco2)cc1)c1ccc2c(c1)OCCO2	-18	-9	6	3	10*	4
CCOC(=O)c1cnc2ccc(C)cc2c1Sc1ccc(F)cc1	2	-3	10	2	19*	-18
N/C(=N\OC(=O)c1cccc2ccccc12)c1ccc(Br)cc1	2	1	2	6	26*	1
NC(=O)c1ncc(C(F)(F)F)cc1Oc1cccc(C(F)(F)F)c1	-4	-2	-22	-4	11*	6
COc1ccc(C(=O)N/N=C/c2cc3ccccc3[nH]c2=O)cc1	-309	-96	-2	-5	18*	4
COc1ccccc1NC(=O)CN(C)S(=O)(=O)c1cccc2cccnc12	1	0	-7	0	-1	-1
O=C(CCc1ccccc1)NNC(=O)Nc1ccc(Br)cc1	2	-2	17	40	12*	2
CCOc1ccccc1NC(=O)CSc1ccc([N+](=O)[O-])cc1	-1	-3	-9	0	1	-2
CNc1oc(-c2ccc(OCc3ccccc3)cc2)nc1C#N	-86	-24	-10	-3	33*	4
COc1cc(C2c3c(-c4cc(C)cc(C)c4O)n[nH]c3C(=O)N2CCCO)cc(OC)c1OC (centres undefined)	8	-2	16	0	345*	5
O=C(COc1cccc(C(F)(F)F)c1)Nc1cccnc1	-2	1	11	0	0	0
COCC(=O)Nc1ccc(Br)cc1C	10	0	-6	0	-4	0
CCC1(CC)Cc2ccccc2-c2nc(NCCO)[nH]c(=O)c21	i	i	4	1	-4	9
Cc1cc2cc(CNC(=O)c3ccc(S(=O)(=O)N4CCCC4)cc3)ccc2n1C	-3	-3	46*	0	1	16
COc1cccc(-c2ccc(SCC(=O)N3CCOCC3)nn2)c1	4	-2	-6	-2	0	1
